According to ChEMBL document CHEMBL5058577, “EUbOPEN Chemogenomics Library 2 (Multiplex)” (2022):

System: U2OS
Test: Multiplex assay against U2OS
Format: toxicity, cell-based
Details: human
In short: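 Phenotypes for tubulin, mitochondrial mass and membrane permeability are expressed as per cents of healthy-nucleus cells. Cells were stained live at seeding with Hoechst33342, BioTracker Green Microtubule Cytoskeleton Dye, MitoTracker Red and Annexin V Alexa Fluor 680, then imaged after compound addition on a CQ1 microscope at 37°C and 5% CO2. Machine-learning gating in CellPathfinder separated Hoechst high-intensity objects from normal cells, divided normal cells by nuclear state (healthy, pyknosed, fragmented) and divided pyknosed cells into mitotic or apoptotic.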

[1] = 12 h, 1 µM, compound concentration 1 uM, replicate 1
[2] = 12 h, 1 µM, compound concentration 1 uM, replicate 2
[3] = 12 h, 10 µM, compound concentration 10 uM, replicate 1
[4] = 12 h, 10 µM, compound concentration 10 uM, replicate 2
[5] = 24 h, 1 µM, compound concentration 1 uM, replicate 1
[6] = 24 h, 1 µM, compound concentration 1 uM, replicate 2
[7] = 24 h, 10 µM, compound concentration 10 uM, replicate 1
[8] = 24 h, 10 µM, compound concentration 10 uM, replicate 2
[9] = 48 h, 1 µM, compound concentration 1 uM, replicate 1
[10] = 48 h, 1 µM, compound concentration 1 uM, replicate 2
[11] = 48 h, 10 µM, compound concentration 10 uM, replicate 1
[12] = 48 h, 10 µM, compound concentration 10 uM, replicate 2

## CC(C)(C)c1cc(NC(=O)Nc2ccc(-c3cn4c(n3)sc3cc(OCCN5CCOCC5)ccc34)cc2)no1 [QUIZARTINIB]
[1]
  Population Apoptotic (%): 48%
  Population Fragmented Nuclei (%): 24%
  Population Healthy Nuclei (%): 61%
  Population Hoechst High Intensity Objects (%): 6%
  Population Membrane Permeable-Phenotype (%): 13%
  Population Mitochondria Different-Phenotype (%): 4%
  Population Mitotic Cells (%): 51%
  Population Normal (%): 93%
  Population Pyknosed Nuclei (%): 14%
  Population Tubulin-Different-Phenotype (%): 8%
  Total Cell Count: 213
[2]
  Population Apoptotic (%): 78%
  Population Fragmented Nuclei (%): 17%
  Population Healthy Nuclei (%): 70%
  Population Hoechst High Intensity Objects (%): 1%
  Population Membrane Permeable-Phenotype (%): 6%
  Population Mitochondria Different-Phenotype (%): 6%
  Population Mitotic Cells (%): 21%
  Population Normal (%): 98%
  Population Pyknosed Nuclei (%): 11%
  Population Tubulin-Different-Phenotype (%): 4%
  Total Cell Count: 119
[3]
  Population Apoptotic (%): 58%
  Population Fragmented Nuclei (%): 30%
  Population Healthy Nuclei (%): 47%
  Population Hoechst High Intensity Objects (%): 13%
  Population Membrane Permeable-Phenotype (%): 85%
  Population Mitochondria Different-Phenotype (%): 26%
  Population Mitotic Cells (%): 41%
  Population Normal (%): 86%
  Population Pyknosed Nuclei (%): 21%
  Population Tubulin-Different-Phenotype (%): 76%
  Total Cell Count: 197
[4]
  Population Apoptotic (%): 23%
  Population Fragmented Nuclei (%): 11%
  Population Healthy Nuclei (%): 65%
  Population Hoechst High Intensity Objects (%): 6%
  Population Membrane Permeable-Phenotype (%): 62%
  Population Mitochondria Different-Phenotype (%): 33%
  Population Mitotic Cells (%): 76%
  Population Normal (%): 94%
  Population Pyknosed Nuclei (%): 22%
  Population Tubulin-Different-Phenotype (%): 54%
  Total Cell Count: 100
[5]
  Population Apoptotic (%): 57%
  Population Fragmented Nuclei (%): 25%
  Population Healthy Nuclei (%): 56%
  Population Hoechst High Intensity Objects (%): 2%
  Population Membrane Permeable-Phenotype (%): 15%
  Population Mitochondria Different-Phenotype (%): 8%
  Population Mitotic Cells (%): 42%
  Population Normal (%): 97%
  Population Pyknosed Nuclei (%): 17%
  Population Tubulin-Different-Phenotype (%): 7%
  Total Cell Count: 234
[6]
  Population Apoptotic (%): 62%
  Population Fragmented Nuclei (%): 15%
  Population Healthy Nuclei (%): 72%
  Population Hoechst High Intensity Objects (%): 0%
  Population Membrane Permeable-Phenotype (%): 9%
  Population Mitochondria Different-Phenotype (%): 4%
  Population Mitotic Cells (%): 37%
  Population Normal (%): 99%
  Population Pyknosed Nuclei (%): 12%
  Population Tubulin-Different-Phenotype (%): 5%
  Total Cell Count: 134
[7]
  Population Apoptotic (%): 63%
  Population Fragmented Nuclei (%): 34%
  Population Healthy Nuclei (%): 34%
  Population Hoechst High Intensity Objects (%): 11%
  Population Membrane Permeable-Phenotype (%): 55%
  Population Mitochondria Different-Phenotype (%): 38%
  Population Mitotic Cells (%): 36%
  Population Normal (%): 88%
  Population Pyknosed Nuclei (%): 30%
  Population Tubulin-Different-Phenotype (%): 45%
  Total Cell Count: 195
[8]
  Population Apoptotic (%): 51%
  Population Fragmented Nuclei (%): 10%
  Population Healthy Nuclei (%): 58%
  Population Hoechst High Intensity Objects (%): 2%
  Population Membrane Permeable-Phenotype (%): 40%
  Population Mitochondria Different-Phenotype (%): 32%
  Population Mitotic Cells (%): 48%
  Population Normal (%): 97%
  Population Tubulin-Different-Phenotype (%): 30%
  Total Cell Count: 96
[9]
  Population Apoptotic (%): 60%
  Population Fragmented Nuclei (%): 21%
  Population Healthy Nuclei (%): 61%
  Population Hoechst High Intensity Objects (%): 3%
  Population Membrane Permeable-Phenotype (%): 7%
  Population Mitochondria Different-Phenotype (%): 2%
  Population Mitotic Cells (%): 39%
  Population Normal (%): 96%
  Population Pyknosed Nuclei (%): 16%
  Population Tubulin-Different-Phenotype (%): 3%
  Total Cell Count: 297
[10]
  Population Apoptotic (%): 73%
  Population Fragmented Nuclei (%): 16%
  Population Healthy Nuclei (%): 72%
  Population Hoechst High Intensity Objects (%): 2%
  Population Membrane Permeable-Phenotype (%): 9%
  Population Mitochondria Different-Phenotype (%): 7%
  Population Mitotic Cells (%): 26%
  Population Normal (%): 97%
  Population Pyknosed Nuclei (%): 10%
  Population Tubulin-Different-Phenotype (%): 6%
  Total Cell Count: 180
[11]
  Population Apoptotic (%): 72%
  Population Fragmented Nuclei (%): 33%
  Population Healthy Nuclei (%): 25%
  Population Hoechst High Intensity Objects (%): 9%
  Population Membrane Permeable-Phenotype (%): 41%
  Population Mitochondria Different-Phenotype (%): 33%
  Population Mitotic Cells (%): 27%
  Population Normal (%): 90%
  Population Pyknosed Nuclei (%): 40%
  Population Tubulin-Different-Phenotype (%): 33%
  Total Cell Count: 219
[12]
  Population Apoptotic (%): 56%
  Population Fragmented Nuclei (%): 19%
  Population Healthy Nuclei (%): 48%
  Population Hoechst High Intensity Objects (%): 5%
  Population Membrane Permeable-Phenotype (%): 35%
  Population Mitotic Cells (%): 43%
  Population Normal (%): 94%
  Population Pyknosed Nuclei (%): 32%
  Population Tubulin-Different-Phenotype (%): 28%
  Total Cell Count: 98
